The source of these data is ChEMBL document CHEMBL4138058, “Design and synthesis of novel selective estrogen receptor degradation inducers based on the diphenylheptane skeleton” (Medchemcomm, 2017).

Assay [1] concerns the target T1, Androgen receptor (Homo sapiens) (UniProt P10275).
T1 sequence (whole entry): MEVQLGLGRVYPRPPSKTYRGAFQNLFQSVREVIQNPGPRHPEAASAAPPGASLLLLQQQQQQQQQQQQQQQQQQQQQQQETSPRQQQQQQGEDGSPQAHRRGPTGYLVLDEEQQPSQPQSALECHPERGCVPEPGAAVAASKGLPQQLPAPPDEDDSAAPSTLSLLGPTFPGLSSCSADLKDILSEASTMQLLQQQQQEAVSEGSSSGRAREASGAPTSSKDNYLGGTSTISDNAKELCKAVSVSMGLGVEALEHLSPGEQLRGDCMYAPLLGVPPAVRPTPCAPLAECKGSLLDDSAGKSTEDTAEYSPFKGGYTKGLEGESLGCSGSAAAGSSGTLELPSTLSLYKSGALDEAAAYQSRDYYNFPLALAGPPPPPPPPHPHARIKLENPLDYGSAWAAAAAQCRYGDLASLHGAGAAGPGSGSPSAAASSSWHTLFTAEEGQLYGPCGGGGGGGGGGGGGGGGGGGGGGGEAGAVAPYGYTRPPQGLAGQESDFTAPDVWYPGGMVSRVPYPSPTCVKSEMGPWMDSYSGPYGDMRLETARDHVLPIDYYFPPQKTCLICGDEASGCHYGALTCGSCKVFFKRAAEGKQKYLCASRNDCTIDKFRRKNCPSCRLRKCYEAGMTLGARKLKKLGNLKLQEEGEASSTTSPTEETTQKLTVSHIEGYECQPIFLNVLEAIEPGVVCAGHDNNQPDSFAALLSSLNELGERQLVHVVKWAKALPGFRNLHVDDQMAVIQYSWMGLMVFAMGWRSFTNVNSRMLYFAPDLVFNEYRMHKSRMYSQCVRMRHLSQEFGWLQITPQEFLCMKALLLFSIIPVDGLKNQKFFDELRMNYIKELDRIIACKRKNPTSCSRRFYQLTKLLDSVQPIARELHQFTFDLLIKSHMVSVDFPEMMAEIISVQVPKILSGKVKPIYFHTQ
In words: Downregulation of androgen receptor expression in human MCF7 cells at 3 uM after 6 hrs by Western blot method relative to lamin B. Type of assay: cell-based. A digest of the protocol: (§1)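 MCF-7 cells kept in DMEM with 10% FBS, kanamycin and 10 μg/mL insulin, then exposed to compounds for 6 h. Lysates made in SDS buffer (0.1 M Tris-HCl pH 8.0, 10% glycerol, 1% SDS), boiled, BCA-normalized and run on SDS-PAGE. Blots probed with anti-ERα, AR, AhR or VDR and β-actin or lamin B. Chemiluminescence quantified as target/loading-protein ratio; means ± S.E., n=3.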

Assay [2] deals with T1, Androgen receptor (Homo sapiens). Nature of the assay: Downregulation of androgen receptor expression in human MCF7 cells at 1 uM after 6 hrs in presence of proteasome inhibitor MG132 by Western blot method relative to lamin B. It counts as cell-based. A digest of the protocol: as §1
In assay [3] the target is T2, Vitamin D3 receptor (Homo sapiens) (UniProt P11473).
T2 sequence (whole entry): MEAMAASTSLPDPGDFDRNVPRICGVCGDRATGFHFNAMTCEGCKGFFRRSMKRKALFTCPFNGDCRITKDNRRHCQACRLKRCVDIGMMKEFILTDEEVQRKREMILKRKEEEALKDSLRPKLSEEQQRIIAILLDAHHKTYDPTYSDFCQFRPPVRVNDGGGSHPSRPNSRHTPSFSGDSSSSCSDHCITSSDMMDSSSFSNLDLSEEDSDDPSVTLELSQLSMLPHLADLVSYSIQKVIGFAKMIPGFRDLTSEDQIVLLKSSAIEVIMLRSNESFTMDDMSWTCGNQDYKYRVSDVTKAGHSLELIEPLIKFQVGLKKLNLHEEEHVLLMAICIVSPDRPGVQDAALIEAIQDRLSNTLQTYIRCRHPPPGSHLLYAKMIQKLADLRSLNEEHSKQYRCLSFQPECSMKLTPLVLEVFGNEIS
Nature of the assay: Downregulation of VDR expression in human MCF7 cells at 10 uM after 6 hrs in presence of proteasome inhibitor MG132 by Western blot method relative to lamin B. Type of assay: cell-based. A digest of the protocol: as §1

The target of the next assay is T3, Estrogen receptor (Homo sapiens, UniProt P03372).
T3 sequence (P03372 whole entry): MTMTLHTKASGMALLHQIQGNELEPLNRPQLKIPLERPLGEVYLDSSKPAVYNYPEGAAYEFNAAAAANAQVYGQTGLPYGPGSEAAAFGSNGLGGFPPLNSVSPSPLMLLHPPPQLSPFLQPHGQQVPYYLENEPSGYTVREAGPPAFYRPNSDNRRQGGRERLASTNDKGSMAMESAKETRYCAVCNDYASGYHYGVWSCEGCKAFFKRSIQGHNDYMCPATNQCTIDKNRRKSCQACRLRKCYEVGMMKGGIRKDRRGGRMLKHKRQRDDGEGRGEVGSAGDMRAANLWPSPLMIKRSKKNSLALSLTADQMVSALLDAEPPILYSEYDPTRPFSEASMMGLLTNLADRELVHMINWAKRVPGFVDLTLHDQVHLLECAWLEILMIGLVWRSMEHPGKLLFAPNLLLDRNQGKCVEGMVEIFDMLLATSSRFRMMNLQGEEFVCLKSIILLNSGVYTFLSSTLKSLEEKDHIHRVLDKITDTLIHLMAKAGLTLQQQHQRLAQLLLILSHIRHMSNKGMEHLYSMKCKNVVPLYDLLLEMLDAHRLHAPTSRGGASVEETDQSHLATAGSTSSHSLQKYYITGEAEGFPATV
In words: Displacement of Fluormone ES2 Green from full-length untagged human ERalpha expressed in insect cells after 2 hrs by fluorescence polarization assay.

`CCCCCCCCCCNCCOc1ccc(C(CCC)(CCC)c2ccc(O)c(C)c2)cc1C`: the results for the Activity in assay [1], in assay [2] and in assay [3] were 106%, 96% and 86%, respectively. In addition, the IC50 on Estrogen receptor turned out to be 4.9 nM.
